Active and inactive are the calls of the source. No cut-off for these calls is given here.
Tests used:
NALM-6 [1] = test: Cytostatic activity against eFluor670-labelled human NALM6 cells assessed as live cells at 2 umol/L measured on day 1 by Hoechst-33258 staining-based FACS analysis (reference value: 95.5%); type: functional
REH [2] = test: Cytostatic activity against human REH cells at 2 umol/L measured after 2 to 3 days using Burker counting chamber; type: functional, cell-based
In short: (§1)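 Cells were seeded at 2.5 × 10^5 cells/mL in DMSO-containing medium, with or without 2 μmol/L compound. Cells were counted daily in a Bürker chamber. PDL was calculated as log(Nf/N0)/log 2 over 6 days. Values are mean ± SD of three experiments, compared with DMSO controls.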

[3] = Cytotoxicity against human NALM6 cells assessed as reduction in viable cells measured after 24 hrs by Hoechst-33258 staining-based FACS analysis; type: functional, cell-based; details: NALM-6, 24 h
In short: (§2)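 Leukemic lines kept in RPMI1640 with 10% FBS, penicillin/streptomycin, 37 °C, 5% CO2. Seeded at 2 × 10^5 cells/mL and exposed 24 h to a range of compound concentrations (DMSO stock); medium and DMSO negative controls. Live fraction taken from Hoechst 33258-negative singlets by flow cytometry. EC50 from five-parameter nonlinear regression.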

Jurkat [4] = test: Inhibition of P70S6K in human Jurkat cells assessed as decrease in phosphorylated P70S6K expression at EC50 by immunoblot analysis; type: cell-based; details: TDE = time-dependent effect
In short: (§3)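 Cells prepared as for RT-qPCR (7.5 × 10^5 cells/mL). Treated either with the line-specific EC50 concentration over a time course, or 24 h with graded concentrations up to that EC50. Cells washed with phosphatase inhibitors and lysed in RIPA; 40 μg protein per lane on SDS-PAGE, then nitrocellulose. Immunoblotted for C-MYC, P70S6K, p-P70S6K (Ser424) and actin.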

REH [5] = test: Cytostatic activity against eFluor670-labelled human REH cells assessed as live cells at 2 umol/L measured on day 2 by Hoechst-33258 staining-based FACS analysis (reference value: 90.8%); type: functional
[6] = target: Myc proto-oncogene protein (Homo sapiens) (UniProt P01106); test: Inhibition of C-MYC in human Jurkat cells assessed as decrease in PKM2 level at EC50 measured after 24 hrs by RT-qPCR analysis; type: cell-based
Chain of Myc proto-oncogene protein (Homo sapiens) (P01106 whole entry): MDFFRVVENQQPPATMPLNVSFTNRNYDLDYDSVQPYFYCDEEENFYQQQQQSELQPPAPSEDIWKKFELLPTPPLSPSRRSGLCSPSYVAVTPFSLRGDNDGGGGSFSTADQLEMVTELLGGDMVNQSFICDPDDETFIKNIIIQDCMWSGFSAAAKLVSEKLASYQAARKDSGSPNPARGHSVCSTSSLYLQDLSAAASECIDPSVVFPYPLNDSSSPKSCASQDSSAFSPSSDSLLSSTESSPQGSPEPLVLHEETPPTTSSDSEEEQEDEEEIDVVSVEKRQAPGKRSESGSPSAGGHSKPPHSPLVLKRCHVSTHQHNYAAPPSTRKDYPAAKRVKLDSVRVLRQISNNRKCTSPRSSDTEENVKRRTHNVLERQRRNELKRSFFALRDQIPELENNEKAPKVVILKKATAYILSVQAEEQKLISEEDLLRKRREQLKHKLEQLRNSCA

[7] = Cytotoxicity against CD14+ monocytes in human PBMC population assessed as viable cells at 100 umol/L measured after 24 hrs by Hoechst-33258 staining-based FACS analysis (reference value: 13.8%); type: toxicity, cell-based, Monocyte; details: read-out: Activity
In short: (§4)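 PBMC were isolated from blood on a Ficoll-Paque gradient and seeded at 1 × 10^5 cells/well in 400 μL RPMI1640. Cells were exposed to a range of compound concentrations for 24 h. Viable CD3+, CD14+ and CD20+ populations were measured as Hoechst 33258-negative singlets by flow cytometry. EC50 was obtained by five-parameter nonlinear regression.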

NALM-6 [8] = test: Inhibition of P70S6K in human NALM6 cells assessed as decrease in C-MYC expression measured after 24 hrs by immunoblot analysis; type: cell-based; in short: as §3
Jurkat [9] = test: Cytostatic activity against human Jurkat cells assessed as population doubling level at 2 umol/L after 6 days using Burker counting chamber (reference value: 3.25); type: functional; in short: as §1
[10] = Cytotoxicity against CD3+ T-lymphocytes in human PBMC population assessed as reduction in viable cells measured after 24 hrs by Hoechst-33258 staining-based FACS analysis; type: toxicity, cell-based, T-cell; in short: as §4
Jurkat [11] = test: Cytostatic activity against eFluor670-labelled human Jurkat cells assessed as live cells at 2 umol/L measured immediately after compound addition by Hoechst-33258 staining-based FACS analysis (reference value: 98.2%); type: functional
NALM-6 [12] = test: Cytostatic activity against eFluor670-labelled human NALM6 cells assessed as live cells at 2 umol/L measured on day 3 by Hoechst-33258 staining-based FACS analysis (reference value: 98.6%); type: functional
[13] = Downregulation of P70S6K protein expression in human REH cells at EC50 measured after 24 hrs by immunoblot analysis; type: functional, cell-based; in short: as §3
NALM-6 [14] = test: Inhibition of P70S6K in human NALM6 cells assessed as decrease in C-MYC expression at 2 to 20 umol/L by immunoblot analysis; type: cell-based; details: TDE = time-dependent effect; in short: as §3
[15] = target: Myc proto-oncogene protein (Homo sapiens) (UniProt P01106); test: Inhibition of C-MYC in human REH cells assessed as decrease in LDHA level at EC50 measured after 24 hrs by RT-qPCR analysis; type: cell-based
[16] = Cytotoxicity against PHA/LPS-stimulated CD3-positive T-lymphocytes in eFluor-670-labeled human PBMC assessed as proliferation index at 2 umol/L administered post 18 hrs of PHA/LPS-stimulation measured after 72 hrs by Hoechst-33258 staining-based FACS analysis (reference value: 1.58); type: toxicity; details: t-cell, 2 µM
In short: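 PBMC were labelled with 1 μmol/L CPD, stimulated with PHA (5 μg/mL) plus LPS (1 μg/mL), and seeded at 3 × 10^5 cells/well in 300 μL. Compound was added after 18 h and left for 72 h. Cells were stained with anti-CD3. Unstimulated cells set the CPD+ gate. Proliferation index, division index and % divided were calculated for CPD+CD3+ Hoechst-negative cells.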

NALM-6 [17] = test: Cytostatic activity against eFluor670-labelled human NALM6 cells assessed as live cells at 2 umol/L measured immediately after compound addition by Hoechst-33258 staining-based FACS analysis (reference value: 95.8%); type: functional
Jurkat [18] = test: Cytostatic activity against eFluor670-labelled human Jurkat cells assessed as live cells at 2 umol/L measured on day 5 by Hoechst-33258 staining-based FACS analysis (reference value: 97%); type: functional
REH [19] = test: Inhibition of P70S6K in human REH cells assessed as decrease in C-MYC expression measured after 24 hrs by immunoblot analysis; type: cell-based; in short: as §3
[20] = Cytotoxicity against CD14+ monocytes in human PBMC population assessed as viable cells at 15 umol/L measured after 24 hrs by Hoechst-33258 staining-based FACS analysis (reference value: 13.8%); type: toxicity, cell-based, Monocyte; details: read-out: Activity; in short: as §4
NALM-6 [21] = test: Cytostatic activity against eFluor670-labelled human NALM6 cells assessed as live cells at 2 umol/L measured on day 4 by Hoechst-33258 staining-based FACS analysis (reference value: 98.6%); type: functional
[22] = target: Myc proto-oncogene protein (Homo sapiens) (UniProt P01106); test: Inhibition of C-MYC in human NALM6 cells assessed as decrease in PKM2 level at EC50 measured after 24 hrs by RT-qPCR analysis; type: cell-based; details: NALM-6
Jurkat [23] = test: Cytostatic activity against human Jurkat cells at 2 umol/L measured after 2 to 3 days using Burker counting chamber; type: functional, cell-based; in short: as §1
[24] = Cytotoxicity against human REH cells assessed as reduction in viable cells measured after 24 hrs by Hoechst-33258 staining-based FACS analysis; type: functional, cell-based; in short: as §2
REH [25] = test: Inhibition of P70S6K in human REH cells assessed as decrease in phosphorylated P70S6K expression at EC50 by immunoblot analysis; type: cell-based; details: TDE = time-dependent effect; in short: as §3
[26] = Cytotoxicity against human PBMC assessed as reduction in viable cells measured after 24 hrs by Hoechst-33258 staining-based FACS analysis; type: toxicity, cell-based
In short: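 Human PBMC isolated on a Ficoll-Paque gradient, seeded at 1 × 10^5 cells/well in RPMI1640. Exposed 24 h to a compound concentration range; medium and DMSO negative controls. Cells stained with Hoechst 33258 and read by flow cytometry; live-cell percentage from Hoechst-negative singlets. EC50 by five-parameter nonlinear regression.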

- inhibition [6]: Active
- inhibition [15]: Active
- inhibition [22]: Active
Structure (SMILES): CCCCCC(=O)C1=C(O)C(=O)c2c(O)c(O)cc(O)c2C1=O
- Activity (NALM-6 [1]): 95.2%
- Activity (REH [2]): Active
- EC50 [3]: 16.7 µM
- inhibition (Jurkat [4]): Tde
- Activity (REH [5]): 40.2%
- viability at 24 h, 100 µM [7]: 0.21%
- inhibition (NALM-6 [8]): Dose-dependent effect
- Activity (Jurkat [9]): 1.64
- EC50 at 24 h [10]: 65.7 µM
- Activity (Jurkat [11]): 98.2%
- Activity (NALM-6 [12]): 98.1%
- Activity [13]: Active
- inhibition (NALM-6 [14]): Tde
- Activity_index [16]: 1.23
- Activity (NALM-6 [17]): 95.8%
- Activity (Jurkat [18]): 25.5%
- inhibition (REH [19]): Dose-dependent effect
- viability at 24 h, 15 µM [20]: 8.1%
- Activity (NALM-6 [21]): 96.7%
- Activity (Jurkat [23]): Active
- EC50 [24]: 22 µM
- inhibition (REH [25]): Tde
- EC50 at 24 h [26]: 56.1 µM
